Results as given in ChEMBL document CHEMBL4732181, “Pyrazolo[3,4-d]pyrimidine-based dual EGFR T790M/HER2 inhibitors: Design, synthesis, structure-activity relationship and biological activity as potential antitumor and anticonvulsant agents” (Eur J Med Chem, 2021).
Active and inactive are the calls of the source. No cut-off for these calls is given here.

Experiments:
Mus musculus [1] = experiment: Anticonvulsant activity against mouse model of LiCa/pilocarpine-induced status epilepticus assessed as spectral edge frequency at 20 mg/kg, po for 10 days by EEG method relative to control; format: functional; conditions: time 10 day
Summary of the method: (§1)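 Male mice (20-30 g), five per group, dosed orally once daily for 10 days. Status epilepticus was then induced with LiCa (3 mEq/kg i.p.), atropine sulfate (1 mg/kg i.p.) 30 min before pilocarpine, and pilocarpine HCl (300 mg/kg i.p.) 2 h after LiCa. Normal controls received oral distilled water. Comparators were untreated SE, phenytoin and lamotrigine. One-way ANOVA with Tukey post-hoc; mean ± SD.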

HCT-116 [2] = experiment: Induction of apoptosis in human HCT-116 cells assessed as early apoptotic cells at IC50 concentration after 24 hrs by annexin-V-FITC/PI staining based flow cytometric analysis (reference value: 0.34%); format: functional
[3] = biological target: Epidermal growth factor receptor (Homo sapiens, UniProt P00533, T790M); experiment: Inhibition of EGFR T790M mutant (unknown origin)
Chain of Epidermal growth factor receptor (P00533 25-1210 T790M limits assumed): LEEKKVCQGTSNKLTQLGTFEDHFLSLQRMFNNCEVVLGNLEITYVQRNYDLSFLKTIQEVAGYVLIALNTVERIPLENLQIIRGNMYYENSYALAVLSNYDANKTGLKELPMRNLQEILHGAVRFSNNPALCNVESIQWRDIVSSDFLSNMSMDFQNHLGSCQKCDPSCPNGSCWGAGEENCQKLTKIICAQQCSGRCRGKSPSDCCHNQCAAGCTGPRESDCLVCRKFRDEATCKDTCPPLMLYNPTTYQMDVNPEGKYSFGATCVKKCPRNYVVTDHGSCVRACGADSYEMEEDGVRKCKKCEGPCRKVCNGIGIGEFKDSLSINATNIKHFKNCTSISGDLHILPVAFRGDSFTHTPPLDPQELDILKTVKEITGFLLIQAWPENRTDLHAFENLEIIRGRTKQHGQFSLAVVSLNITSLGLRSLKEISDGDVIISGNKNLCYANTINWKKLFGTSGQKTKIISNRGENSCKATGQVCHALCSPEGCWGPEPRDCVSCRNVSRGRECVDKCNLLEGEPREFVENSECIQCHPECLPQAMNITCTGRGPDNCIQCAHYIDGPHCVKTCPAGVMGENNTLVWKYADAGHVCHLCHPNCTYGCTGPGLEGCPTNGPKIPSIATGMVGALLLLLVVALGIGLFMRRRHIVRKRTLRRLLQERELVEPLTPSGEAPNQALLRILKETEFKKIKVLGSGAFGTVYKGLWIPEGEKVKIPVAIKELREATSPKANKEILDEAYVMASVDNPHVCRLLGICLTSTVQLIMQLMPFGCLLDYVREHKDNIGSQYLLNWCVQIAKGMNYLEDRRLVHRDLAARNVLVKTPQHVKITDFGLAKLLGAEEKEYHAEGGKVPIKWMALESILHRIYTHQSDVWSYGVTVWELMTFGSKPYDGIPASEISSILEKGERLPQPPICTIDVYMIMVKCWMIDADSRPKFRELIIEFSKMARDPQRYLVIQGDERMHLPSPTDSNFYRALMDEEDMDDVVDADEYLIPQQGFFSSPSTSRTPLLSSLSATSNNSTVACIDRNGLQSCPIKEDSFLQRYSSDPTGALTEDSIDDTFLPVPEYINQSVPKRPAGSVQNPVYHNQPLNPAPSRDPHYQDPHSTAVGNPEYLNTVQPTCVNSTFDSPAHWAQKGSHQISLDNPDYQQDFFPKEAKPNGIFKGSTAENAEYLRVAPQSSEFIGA

HCT-116 [4] = experiment: Induction of apoptosis in human HCT-116 cells assessed as increase in caspace-7 protein expression at IC50 concentration after 24 hrs by ELISA; format: functional
Summary of the method: (§2)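 Cells treated at IC50 for 24 h and lysed in cell extraction buffer. Lysate diluted in standard diluent buffer and human caspase-3, -7, -9, Bax and Bcl-2 quantified by immunoassay kit (pg/mL). Fold change calculated against untreated control cells.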

Mus musculus [5] = experiment: Anticonvulsant activity against mouse model of LiCa/pilocarpine-induced status epilepticus assessed as alpha at 20 mg/kg, po for 10 days by EEG method relative to control; format: functional; conditions: time 10 day; summary of the method: as §1
Mus musculus [6] = experiment: Anticonvulsant activity against mouse model of LiCa/pilocarpine-induced status epilepticus assessed as total power at 20 mg/kg, po for 10 days by EEG method relative to control; format: functional; conditions: time 10 day; summary of the method: as §1
Mus musculus [7] = experiment: Anticonvulsant activity against mouse model of LiCa/pilocarpine-induced status epilepticus assessed as theta at 20 mg/kg, po for 10 days by EEG method relative to control; format: functional; conditions: time 10 day; summary of the method: as §1
HCT-116 [8] = experiment: Induction of apoptosis in human HCT-116 cells assessed as increase in early apoptotic cells at IC50 concentration after 24 hrs by annexin-V-FITC/PI staining based flow cytometric analysis; format: functional
Mus musculus [9] = experiment: Anticonvulsant activity against mouse model of LiCa/pilocarpine-induced status epilepticus assessed as Glutamate level in brain at 20 mg/kg, po for 10 days by ELISA relative to control; format: functional; conditions: time 10 day; summary of the method: as §1
Mus musculus [10] = experiment: Anticonvulsant activity against mouse model of LiCa/pilocarpine-induced status epilepticus assessed as power pV2 at 20 mg/kg, po for 10 days by EEG method relative to control; format: functional; conditions: time 10 day; summary of the method: as §1
Mus musculus [11] = experiment: Anticonvulsant activity against mouse model of LiCa/pilocarpine-induced status epilepticus assessed as amplitude at 20 mg/kg, po for 10 days by EEG method relative to control; format: functional; conditions: time 10 day; summary of the method: as §1
HCT-116 [12] = experiment: Induction of apoptosis in human HCT-116 cells assessed as increase in caspace-9 protein expression at IC50 concentration after 24 hrs by ELISA; format: functional; summary of the method: as §2
Mus musculus [13] = experiment: Anticonvulsant activity against mouse model of LiCa/pilocarpine-induced status epilepticus assessed as GSH level in brain at 20 mg/kg, po for 10 days by calorimetric method relative to control; format: functional; conditions: time 10 day; summary of the method: as §1
Mus musculus [14] = experiment: Anticonvulsant activity against mouse model of LiCa/pilocarpine-induced status epilepticus assessed as GABA level in brain at 20 mg/kg, po for 10 days by ELISA relative to control; format: functional; conditions: time 10 day; summary of the method: as §1
HCT-116 [15] = experiment: Induction of apoptosis in human HCT-116 cells assessed as increase in caspace-3 protein expression at IC50 concentration after 24 hrs by ELISA; format: functional; summary of the method: as §2
HCT-116 [16] = experiment: Induction of apoptosis in human HCT-116 cells assessed as increase in Bax/Bcl-2 ratio at IC50 concentration after 24 hrs by ELISA; format: functional, cell-based; summary of the method: as §2
HCT-116 [17] = experiment: Induction of cell cycle arrest in human HCT-116 cells assessed as cell accumulation at G2/M phase at IC50 concentration after 24 hrs by propidium iodide staining based flow cytometric analysis (reference value: 15.39%); format: functional
Mus musculus [18] = experiment: Anticonvulsant activity against mouse model of LiCa/pilocarpine-induced status epilepticus assessed as mean power frequency at 20 mg/kg, po for 10 days by EEG method relative to control; format: functional; conditions: time 10 day; summary of the method: as §1
HCT-116 [19] = experiment: Induction of apoptosis in human HCT-116 cells assessed as late apoptotic cells at IC50 concentration after 24 hrs by annexin-V-FITC/PI staining based flow cytometric analysis (reference value: 1.31%); format: functional
HCT-116 [20] = experiment: Induction of cell cycle arrest in human HCT-116 cells assessed as cell increase in accumulation at G2/M phase at IC50 concentration after 24 hrs by propidium iodide staining based flow cytometric analysis; format: functional
WI-38 = experiment: Cytotoxicity against human WI-38 cells assessed as reduction in cell viability after 48 hrs by MTT assay; format: cell-based; conditions: WI-38, 48 h
Summary of the method: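 Cells from ATCC grown in DMEM with 10% FBS, insulin and 1% penicillin-streptomycin. Plated at 1.2-1.8 × 10,000 cells/well for 24 h, then exposed to compounds in DMSO vehicle for 48 h. MTT 0.5 mg/ml added for 2 h; absorbance read at 570 nm. Experiments run in triplicate.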

HCT-116 [21] = experiment: Induction of cell cycle arrest in human HCT-116 cells assessed as cell accumulation at G1 phase at IC50 concentration after 24 hrs by propidium iodide staining based flow cytometric analysis (reference value: 46.95%); format: functional
HCT-116 [22] = experiment: Induction of apoptosis in human HCT-116 cells assessed as decrease in Bcl-2 protein expression at IC50 concentration after 24 hrs by ELISA; format: functional; summary of the method: as §2
[23] = biological target: T1, Receptor tyrosine-protein kinase erbB-2 (Homo sapiens, UniProt P04626); experiment: Inhibition of HER2 (unknown origin) at 10 uM relative to control
T1 sequence (P04626 whole entry): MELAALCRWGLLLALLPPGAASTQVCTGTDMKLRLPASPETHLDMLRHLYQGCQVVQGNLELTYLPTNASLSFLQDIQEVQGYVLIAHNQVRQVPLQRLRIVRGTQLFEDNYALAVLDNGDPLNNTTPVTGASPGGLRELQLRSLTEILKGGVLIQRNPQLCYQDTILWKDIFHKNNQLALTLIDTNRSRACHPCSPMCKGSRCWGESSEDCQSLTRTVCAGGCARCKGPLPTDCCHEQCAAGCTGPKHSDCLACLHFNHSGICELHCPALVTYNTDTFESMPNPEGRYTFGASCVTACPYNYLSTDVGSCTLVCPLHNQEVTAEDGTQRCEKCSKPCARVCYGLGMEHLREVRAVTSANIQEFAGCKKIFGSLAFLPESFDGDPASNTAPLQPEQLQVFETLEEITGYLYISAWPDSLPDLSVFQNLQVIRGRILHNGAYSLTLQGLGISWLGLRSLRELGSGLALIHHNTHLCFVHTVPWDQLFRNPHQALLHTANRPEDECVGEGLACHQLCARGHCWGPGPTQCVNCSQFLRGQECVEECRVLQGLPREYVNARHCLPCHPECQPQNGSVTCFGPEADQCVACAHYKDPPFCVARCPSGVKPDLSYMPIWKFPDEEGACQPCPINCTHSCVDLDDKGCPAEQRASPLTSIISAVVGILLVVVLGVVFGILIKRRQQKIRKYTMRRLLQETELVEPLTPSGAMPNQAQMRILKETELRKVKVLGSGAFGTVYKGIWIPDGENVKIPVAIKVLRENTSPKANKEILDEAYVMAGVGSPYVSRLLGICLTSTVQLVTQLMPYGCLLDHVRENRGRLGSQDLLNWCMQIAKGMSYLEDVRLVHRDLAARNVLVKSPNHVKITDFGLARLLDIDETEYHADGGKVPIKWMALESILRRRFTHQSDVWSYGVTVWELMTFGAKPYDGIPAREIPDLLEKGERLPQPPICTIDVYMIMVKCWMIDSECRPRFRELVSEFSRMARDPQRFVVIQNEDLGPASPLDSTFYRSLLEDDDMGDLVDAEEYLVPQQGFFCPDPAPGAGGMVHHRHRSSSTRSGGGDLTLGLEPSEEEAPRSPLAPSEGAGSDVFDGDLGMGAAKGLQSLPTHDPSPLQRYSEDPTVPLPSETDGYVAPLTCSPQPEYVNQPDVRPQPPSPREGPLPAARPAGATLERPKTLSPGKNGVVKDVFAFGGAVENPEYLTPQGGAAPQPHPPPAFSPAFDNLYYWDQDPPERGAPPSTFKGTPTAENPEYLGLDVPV
Summary of the method: (§3)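 Cell-free immunoassay kit measuring EGFR T790M/HER2 kinase inhibition. Percent inhibition screened at 10 µM. IC50 obtained from four concentrations (0.01-10 µM) by fitting E(%) = Emax/(1+[I]/ID50) to a dose-response curve. Mean of two independent replicates.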

Mus musculus [24] = experiment: Anticonvulsant activity against mouse model of LiCa/pilocarpine-induced status epilepticus assessed as total power density at 20 mg/kg, po for 10 days by EEG method relative to control; format: functional; conditions: time 10 day; summary of the method: as §1
Mus musculus [25] = experiment: Anticonvulsant activity against mouse model of LiCa/pilocarpine-induced status epilepticus assessed as MDA level in brain at 20 mg/kg, po for 10 days by calorimetric method relative to control; format: functional; conditions: time 10 day; summary of the method: as §1
Mus musculus [26] = experiment: Anticonvulsant activity against mouse model of LiCa/pilocarpine-induced status epilepticus assessed as delta at 20 mg/kg, po for 10 days by EEG method relative to control; format: functional; conditions: time 10 day; summary of the method: as §1
HCT-116 [27] = experiment: Induction of cell cycle arrest in human HCT-116 cells assessed as cell accumulation at S phase at IC50 concentration after 24 hrs by propidium iodide staining based flow cytometric analysis (reference value: 37.66%); format: functional
HCT-116 [28] = experiment: Induction of cell cycle arrest in human HCT-116 cells assessed as cell accumulation at pre-G1 phase at IC50 concentration after 24 hrs by propidium iodide staining based flow cytometric analysis (reference value: 2.02%); format: functional
[29] = biological target: T1, Receptor tyrosine-protein kinase erbB-2; experiment: Inhibition of HER2 (unknown origin); summary of the method: as §3
Mus musculus [30] = experiment: Anticonvulsant activity against mouse model of LiCa/pilocarpine-induced status epilepticus assessed as amplitude density at 20 mg/kg, po for 10 days by EEG method relative to control; format: functional; conditions: time 10 day; summary of the method: as §1
HCT-116 [31] = experiment: Induction of apoptosis in human HCT-116 cells assessed as increase in Bax protein expression at IC50 concentration after 24 hrs by ELISA; format: functional; summary of the method: as §2
HCT-116 [32] = experiment: Induction of apoptosis in human HCT-116 cells assessed as increase in late apoptotic cells at IC50 concentration after 24 hrs by annexin-V-FITC/PI staining based flow cytometric analysis; format: functional

| SMILES | Activity (Mus musculus [1]) | Activity (Mus musculus [5]) | Activity (Mus musculus [6]) | Activity (Mus musculus [7]) | Activity (Mus musculus [9]) | Activity (Mus musculus [10]) | Activity (Mus musculus [11]) | Activity (Mus musculus [13]) | Activity (Mus musculus [14]) | Activity (Mus musculus [18]) | IC50 (WI-38) | inhibition [23] | Activity (Mus musculus [24]) | Activity (Mus musculus [25]) | Activity (Mus musculus [26]) | IC50 [29] | Activity (Mus musculus [30]) | further results |
| --- | --- | --- | --- | --- | --- | --- | --- | --- | --- | --- | --- | --- | --- | --- | --- | --- | --- | --- |
| Cc1ccc(C2=N/C(=C/c3ccc(Cl)cc3)C(=O)NN2C(=O)Cc2nc3c(c(C)nn3-c3ccccc3)c(=O)[nH]2)cc1 | -16.14% | 31.95% | 2.62% | 44.83% | -37.61% | 121.31% | 50.22% | 134.61% | 56.77% | -24.4% | 29.4 nM | 72.6% | 176.8% | -57.67% | 229.74% | 634 nM | 62.01% | Activity (HCT-116 [2]): 10.37%; IC50 [3]: 422 nM; fold change (FC) (HCT-116 [4]): 20; fold change (FC) (HCT-116 [8]): 30.79; fold change (FC) (HCT-116 [12]): 16.5; fold change (FC) (HCT-116 [15]): 18.5; Activity (HCT-116 [16]): Active; Activity (HCT-116 [17]): 45.94%; Activity (HCT-116 [19]): 2.72%; fold change (FC) (HCT-116 [20]): 2.98; Activity (HCT-116 [21]): 22.64%; fold change (FC) (HCT-116 [22]): 3.8; Activity (HCT-116 [27]): 31.42%; Activity (HCT-116 [28]): 17.35%; fold change (FC) (HCT-116 [31]): 6.9; fold change (FC) (HCT-116 [32]): 2 |
| Cc1ccc(C2=N/C(=C/c3ccccc3)C(=O)NN2C(=O)Cc2nc3c(c(C)nn3-c3ccccc3)c(=O)[nH]2)cc1 | -29% | -5.99% | 23.32% | 11.83% | -82.89% | 243.46% | 90.67% | 188.85% | 91.22% | -46.23% | 85.6 nM | – | 302.31% | -69.74% | 366.41% | – | 110.33% | – |
| Cc1ccc(C2=N/C(=C\c3ccc(Cl)cc3)C(=O)NN2C(=O)c2nc3c(c(C)nn3-c3ccccc3)c(=O)[nH]2)cc1 | -20.49% | 13.75% | 15.45% | 34.92% | -36.07% | 152.01% | 66.22% | 113.22% | 58.15% | -29.47% | 26.4 nM | 54.5% | 208.36% | -50.74% | 256.83% | 11200 nM | 71.73% | – |
| Cc1nn(-c2ccccc2)c2nc(C(=O)N3NC(=O)/C(=C/c4ccccc4)N=C3c3ccc(Cl)cc3)[nH]c(=O)c12 | -13.59% | 27.21% | 10.2% | 16.08% | -39.91% | 133.56% | 54.67% | 80.37% | 89.37% | -22.83% | 55 nM | – | 200.5% | -55.28% | 254.07% | – | 76.29% | – |
